IC50 data for five molecules are collected here from ChEMBL document CHEMBL2040816, “Design, synthesis, and structure-activity relationship studies of novel millepachine derivatives as potent antiproliferative agents” (Eur J Med Chem, 2012).

Structures are written as SMILES.

The term IC50 denotes the point on the concentration scale where inhibition reaches its midpoint. Low values mean greater potency, high ones weaker potency.

Common to all, as to assay type: functional, cell-based
For one experiment, the system named is SK-OV-3. Kind of experiment: Antiproliferative activity against human SKOV3 cells after 24 hrs by MTT assay. To be noted: SK-OV-3, 24 h. The procedure, abridged: (§1)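 MTT assay. 1 × 10⁴ cells per well were plated and incubated 24 h before dye was added (20 µL of 5 mg/mL MTT in PBS per well), then incubated until a purple precipitate formed. Precipitate dissolved in 150 µL DMSO after medium removal, then absorbance read.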
In general terms: Formazan colour is commonly taken as a measure of viable cells.

For the next experiment, the system named is HT-29. Kind of experiment: Antiproliferative activity against human HT-29 cells after 24 hrs by MTT assay. To be noted: HT-29, 24 h. In a few lines: as §1
A further experiment relates to HCT-116. Kind of experiment: Antiproliferative activity against human HCT116 cells after 24 hrs by MTT assay. To be noted: HCT-116, 24 h. In a few lines:
as §1

The next experiment concerns K562. Kind of experiment: Antiproliferative activity against human K562 cells after 24 hrs by MTT assay. To be noted: K562, 24 h. In a few lines: as §1
The next experiment relates to HepG2. Kind of experiment: Antiproliferative activity against human HepG2 cells after 24 hrs by MTT assay. To be noted: HepG2, 24 h. The procedure, abridged: as §1
The next experiment has as its system SW-620. Kind of experiment: Antiproliferative activity against human SW620 cells after 24 hrs by MTT assay. Conditions: SW-620, 24 h. The procedure, abridged:
as §1

Consider `COc1ccc(C(=O)/C=C/c2ccccn2)c2c1C=CC(C)(C)O2`, for which the IC50 in the experiment on SK-OV-3 was 8.39 µM; in the experiment with HT-29, 2.12 µM; with HCT-116 it was 6.63 µM; with K562 it was 5.4 µM; with HepG2, 5.76 µM; in the experiment with SW-620 it was 5 µM.

For the molecule `COc1ccc(C(=O)/C=C/c2ccc(OC)c(OC)c2OC)c2c1C=CC(C)(C)O2`, the IC50 in the experiment with SK-OV-3, in the experiment on HT-29, in the experiment with HCT-116, in the experiment with K562, with HepG2 and in the experiment on SW-620 was greater than 10 µM in each case.

On to `COc1ccc(C(=O)/C=C/c2ccc(-n3ccnc3)cc2)c2c1C=CC(C)(C)O2`, for which the IC50 with SK-OV-3 is 7.2 µM; in the experiment on HT-29 it was greater than 6.6 µM; with HCT-116, greater than 10 µM; in the experiment on K562 it was greater than 10 µM; with HepG2, greater than 10 µM; in the experiment on SW-620, greater than 10 µM.

`COc1ccc(C(=O)/C=C/c2ccc(F)cc2)c2c1C=CC(C)(C)O2`: the IC50 in the experiment with SK-OV-3, with HT-29, in the experiment on HCT-116, in the experiment on K562, in the experiment with HepG2 and in the experiment on SW-620 was greater than 10 µM throughout.

On to `COc1ccc(C(=O)/C=C/c2ccc(Cl)c(Cl)c2)c2c1C=CC(C)(C)O2`, for which the IC50 is 9.94 µM with SK-OV-3; 7.58 µM with HT-29; 9.44 µM in the experiment with HCT-116; 9.03 µM in the experiment on K562; greater than 10 µM in the experiment on HepG2; 7.7 µM in the experiment on SW-620.
